Assay results from different studies.
Medium: plasma

Compound | system | setting | quantity | result
CNC(=O)n1ccc2cc(Oc3ccnc(NC(=O)c4ccc(C5CCN(CCO)CC5)cc4)c3)c(OCCOC)cc21 | human | oral, 35 mg, single dose, fasted, healthy volunteers | AUC(0-inf) | 128 ng·h/mL
NC(=S)NN=Cc1ncccc1N | human | oral, 150 mg | AUC(0-inf) | 1030 ng·h/mL
Cc1ccc(C(=O)Nc2ccc(CN3CCN(C)CC3)c(C(F)(F)F)c2)cc1C#Cc1cnc2[nH]ncc2c1 | human | oral, 40 mg, single dose, healthy volunteers | AUC(0-t) | 246 ng·h/mL
CC[C@H](C)CCCCC(=O)N[C@@H](CCN)C(=O)N[C@H](C(=O)N[C@@H](CCN)C(=O)N[C@H]1CCNC(=O)[C@H]([C@@H](C)O)NC(=O)[C@H](CCN)NC(=O)[C@H](CCN)NC(=O)[C@H](CC(C)C)NC(=O)[C@@H](Cc2ccccc2)NC(=O)[C@H](CCN)NC1=O)[C@@H](C)O | human | intravenous, 0.75 mg/kg, single dose, infusion | AUC(0-t) | 19600 ng·h/mL
COc1ccc([C@@H](O)c2cc(-c3ncnc4cc(N5CCOCC5)ccc34)c(F)cc2Cl)nn1 | human | oral, 400 mg, single dose, patients | AUC(0-t) | 14100 ng·h/mL
Cn1cc(Nc2nc(N)nc(-c3cccc(-n4ccc5cc(C6CC6)cc(F)c5c4=O)c3CO)n2)cn1 | human | oral, 300 mg, single dose, fasted, healthy volunteers | AUC(0-t) | 11500 ng·h/mL
CC(C)n1c(Nc2cccnc2)nc2cnc(Nc3ccc(N4CCN(C)CC4)cc3)nc21 | male human | oral, 100 mg | AUC(0-inf) | 853 ng·h/mL
CN1CC[C@@H](c2c(O)cc(O)c3c(=O)cc(-c4ccc(C(F)(F)F)cc4Cl)oc23)[C@@H]1CO | human | oral, 150 mg, patients | AUC(0-t) | 3760 ng·h/mL
Cl.[2H]C([2H])([2H])CC(=O)c1cnc(NC(=O)C2CC2)cc1Nc1cccc(-c2ncn(C([2H])([2H])[2H])n2)c1OC | human | oral, 10 mg, multiple doses, once daily, steady state | AUC | 796 ng·h/mL
